SMILES strings stand for the structures.

Type in all cases: ADME
The target of data set [1] is T1, UDP-glucuronosyltransferase 2B7 (Homo sapiens, UniProt P16662).
T1 sequence (P16662 whole entry): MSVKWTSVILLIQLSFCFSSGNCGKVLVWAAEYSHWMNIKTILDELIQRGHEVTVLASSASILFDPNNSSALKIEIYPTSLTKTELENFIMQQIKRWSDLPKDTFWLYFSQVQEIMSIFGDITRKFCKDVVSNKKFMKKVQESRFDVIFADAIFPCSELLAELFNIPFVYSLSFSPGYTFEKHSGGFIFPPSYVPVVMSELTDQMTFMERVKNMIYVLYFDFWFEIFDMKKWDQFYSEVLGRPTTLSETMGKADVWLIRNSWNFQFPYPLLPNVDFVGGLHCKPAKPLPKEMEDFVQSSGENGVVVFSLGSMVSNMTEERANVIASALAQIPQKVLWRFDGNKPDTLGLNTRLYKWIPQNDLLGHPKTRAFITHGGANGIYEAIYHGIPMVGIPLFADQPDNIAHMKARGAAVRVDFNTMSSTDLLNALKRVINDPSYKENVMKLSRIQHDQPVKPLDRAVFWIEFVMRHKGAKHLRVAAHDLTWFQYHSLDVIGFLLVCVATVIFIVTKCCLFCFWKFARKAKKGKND
Kind of data set: Drug metabolism assessed as recombinant human C-terminal His-tagged UGT2B7-mediated estriol-16-glucuronide formation after 15 to 60 mins by Michaelis-Menten equation analysis in presence of UDPGA. The settings on record: recombinant enzyme. The essentials: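 Kinetics with His-tagged UGT-enriched insect-cell membranes (5 or 50 µg): aglycone 0.2–300 µM in 10% DMSO, 5 mM UDPGA, 10 mM MgCl₂, 50 mM phosphate pH 7.4, 15–60 min at 37°C. Substrate consumption kept at or below 10%. Glucuronides quantified by HPLC in triplicate, rates normalized to expression, and data fitted to Michaelis-Menten.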

Data set [2] has as its target UDP-glucuronosyltransferase 1A7 (Homo sapiens, UniProt Q9HAW7). Kind of data set: Drug metabolism assessed as recombinant human C-terminal His-tagged UGT1A7-mediated 16-epiestriol-3-glucuronide formation after 15 to 60 mins by Michaelis-Menten equation analysis in presence of UDPGA. The settings on record: recombinant enzyme.
Data set [3] concerns the target T2, UDP-glucuronosyltransferase 1A8 (Homo sapiens, UniProt Q9HAW9).
T2 sequence (Q9HAW9 whole entry): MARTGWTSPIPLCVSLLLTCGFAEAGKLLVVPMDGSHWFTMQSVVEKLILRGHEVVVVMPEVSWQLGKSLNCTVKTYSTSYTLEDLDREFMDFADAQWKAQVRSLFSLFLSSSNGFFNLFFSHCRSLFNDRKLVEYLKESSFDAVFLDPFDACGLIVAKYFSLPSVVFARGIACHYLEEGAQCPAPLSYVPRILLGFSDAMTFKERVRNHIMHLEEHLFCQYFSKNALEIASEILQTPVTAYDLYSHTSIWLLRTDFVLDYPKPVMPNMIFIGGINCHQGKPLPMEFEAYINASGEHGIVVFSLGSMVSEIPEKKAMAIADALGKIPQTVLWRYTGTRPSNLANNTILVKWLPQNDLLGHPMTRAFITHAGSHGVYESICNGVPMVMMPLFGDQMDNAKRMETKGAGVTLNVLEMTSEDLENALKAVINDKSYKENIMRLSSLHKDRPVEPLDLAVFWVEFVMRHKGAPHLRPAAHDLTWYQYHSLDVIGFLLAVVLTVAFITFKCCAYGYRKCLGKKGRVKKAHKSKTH
Kind of data set: Drug metabolism assessed as recombinant human C-terminal His-tagged UGT1A8-mediated 16-epiestriol-3-glucuronide formation after 15 to 60 mins by Michaelis-Menten equation analysis in presence of UDPGA. The conditions noted are these: recombinant enzyme.

The target of data set [4] is T3, UDP-glucuronosyltransferase 2B4 (Homo sapiens, UniProt P06133).
T3 sequence (P06133 whole entry): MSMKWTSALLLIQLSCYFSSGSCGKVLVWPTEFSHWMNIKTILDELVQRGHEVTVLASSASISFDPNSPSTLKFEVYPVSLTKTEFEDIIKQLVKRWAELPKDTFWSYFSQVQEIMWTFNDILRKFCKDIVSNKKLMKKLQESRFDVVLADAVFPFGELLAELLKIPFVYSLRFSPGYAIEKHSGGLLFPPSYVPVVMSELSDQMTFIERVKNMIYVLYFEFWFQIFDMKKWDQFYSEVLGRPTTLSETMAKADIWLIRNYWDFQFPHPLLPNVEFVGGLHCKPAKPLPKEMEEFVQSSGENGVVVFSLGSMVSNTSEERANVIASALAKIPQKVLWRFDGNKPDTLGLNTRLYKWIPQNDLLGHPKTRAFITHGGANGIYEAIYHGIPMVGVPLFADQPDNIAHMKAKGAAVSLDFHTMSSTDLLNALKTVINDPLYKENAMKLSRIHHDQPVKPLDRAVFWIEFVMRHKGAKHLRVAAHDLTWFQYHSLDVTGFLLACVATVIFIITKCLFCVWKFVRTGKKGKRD
Put plainly: Drug metabolism assessed as recombinant human C-terminal His-tagged UGT2B4-mediated 16-epiestriol-16-glucuronide formation after 15 to 60 mins by Michaelis-Menten equation analysis in presence of UDPGA. The settings on record: recombinant enzyme.

Data set [5] has as its target T4, UDP-glucuronosyltransferase 2A1 (Homo sapiens, UniProt P0DTE4).
T4 sequence (P0DTE4 whole entry): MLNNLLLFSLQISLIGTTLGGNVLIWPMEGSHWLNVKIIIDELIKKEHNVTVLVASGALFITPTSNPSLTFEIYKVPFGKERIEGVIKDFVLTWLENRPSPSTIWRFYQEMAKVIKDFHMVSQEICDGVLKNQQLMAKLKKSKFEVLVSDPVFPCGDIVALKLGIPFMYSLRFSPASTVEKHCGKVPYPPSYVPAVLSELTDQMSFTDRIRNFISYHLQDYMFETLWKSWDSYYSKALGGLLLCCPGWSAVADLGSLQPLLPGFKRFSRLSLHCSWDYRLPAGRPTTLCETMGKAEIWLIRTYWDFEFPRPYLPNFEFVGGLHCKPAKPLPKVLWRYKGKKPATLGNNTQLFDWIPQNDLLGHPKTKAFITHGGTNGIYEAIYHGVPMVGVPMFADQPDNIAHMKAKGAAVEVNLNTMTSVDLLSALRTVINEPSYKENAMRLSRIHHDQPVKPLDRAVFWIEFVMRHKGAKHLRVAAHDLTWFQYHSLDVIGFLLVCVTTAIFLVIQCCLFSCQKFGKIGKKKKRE
Put plainly: Drug metabolism assessed as recombinant human C-terminal His-tagged UGT2A1-mediated 17-epiestriol-17-glucuronide formation at 5 mg after 5 hrs by NMR spectroscopic analysis in presence of UDPGA.

For a further data set, the system named is Liver microsome. Put plainly: Drug metabolism in human liver microsomes assessed as 17-epiestriol-16-glucuronide formation after 15 to 60 mins by Michaelis-Menten equation analysis in presence of UDPGA. The essentials:
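Pooled human liver microsomes (30 donors), 0.5 or 10 µg, with alamethicin at 5% of total protein. Incubated with 50 mM phosphate pH 7.4, 10 mM MgCl₂, 5 mM UDPGA and 10% DMSO for 15–60 min at 37°C. Each glucuronide regioisomer quantified by HPLC, in triplicate, with substrate consumption at or below 10%.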

UDP-glucuronosyltransferase 1A7, sequence (Q9HAW7 whole entry): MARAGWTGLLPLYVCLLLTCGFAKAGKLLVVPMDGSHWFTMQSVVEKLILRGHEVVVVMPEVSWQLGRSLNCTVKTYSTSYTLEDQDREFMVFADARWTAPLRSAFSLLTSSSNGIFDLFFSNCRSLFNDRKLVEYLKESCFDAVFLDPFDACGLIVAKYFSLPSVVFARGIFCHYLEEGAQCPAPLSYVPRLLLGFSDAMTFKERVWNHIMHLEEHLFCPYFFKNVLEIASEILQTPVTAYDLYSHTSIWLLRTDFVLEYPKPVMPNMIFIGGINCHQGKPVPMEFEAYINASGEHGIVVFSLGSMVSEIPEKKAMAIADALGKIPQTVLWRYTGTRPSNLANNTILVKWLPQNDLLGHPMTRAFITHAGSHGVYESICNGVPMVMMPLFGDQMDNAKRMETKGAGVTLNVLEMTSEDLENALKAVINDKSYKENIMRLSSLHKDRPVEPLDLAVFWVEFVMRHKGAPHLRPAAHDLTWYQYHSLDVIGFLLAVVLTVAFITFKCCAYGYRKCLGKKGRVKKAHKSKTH

Regarding `C[C@]12CC[C@@H]3c4ccc(O)cc4CC[C@H]3[C@@H]1C[C@@H](O)[C@@H]2O` [ESTRIOL], the Drug metabolism in data set [1] is listed as 1200 pmol/min/mg.

With `C[C@]12CC[C@@H]3c4ccc(O)cc4CC[C@H]3[C@@H]1C[C@H](O)[C@@H]2O` [EPIESTRIOL], the values for the Drug metabolism in data set [2], in data set [3] and in data set [4] were 0.5 pmol/min/mg, 0.5 pmol/min/mg and 5 pmol/min/mg, respectively.

Regarding `C[C@]12CC[C@@H]3c4ccc(O)cc4CC[C@H]3[C@@H]1C[C@@H](O)[C@H]2O`, the Drug metabolism result in data set [5] is given as “metabolite_detected”. In the data set with Liver microsome, the Michaelis constant (Km) was found to be 7.8 µM and the Vmax is on record as 128 pmol/min/mg.

In general, Km refers to the substrate concentration at which the rate is half of its maximum. One may read the Vmax as the rate approached at saturating substrate.

Values taken from ChEMBL document CHEMBL3525985, “Regiospecificity and stereospecificity of human UDP-glucuronosyltransferases in the glucuronidation of estriol, 16-epiestriol, 17-epiestriol, and 13-epiestradiol” (Drug Metab Dispos, 2013).
